Format in all cases: functional
The subject of experiment [1] is HeLa. Briefly: Cytotoxicity against human HeLa cells assessed as inhibition of cell viability at 10 uM after 3 days by trypan blue dye exclusion assay. The conditions noted are these: 72 h. The method in brief: (§1)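 Viable cells were counted by trypan blue exclusion on an automated analyzer. Viability was taken as treated/vehicle viable cell count. The inhibitory rate is the control percentage viability minus the treated percentage viability. Variation between replicate experiments was at most 5%.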

Experiment [2] relates to LNCaP. Briefly: Cytotoxicity against human LNCAP cells assessed as inhibition of cell viability at 10 uM after 3 days by trypan blue dye exclusion assay. The conditions noted are these: 72 h. The method in brief:
as §1

The nature of experiment [3]: Cytotoxicity against human DU145 cells assessed as inhibition of cell viability at 10 uM after 3 days by trypan blue dye exclusion assay. The following applies: DU-145, 72 h. The method in brief: as §1
Experiment [4] in a line: Cytotoxicity against human PC3 cells assessed as inhibition of cell viability at 1 uM after 3 days by trypan blue dye exclusion assay. The following applies: PC-3, 72 h. The method in brief: as §1
Experiment [5] deals with LNCaP. Briefly: Cytotoxicity against human LNCAP cells assessed as inhibition of cell viability at 1 uM after 3 days by trypan blue dye exclusion assay. The conditions noted are these: 72 h. The essentials: as §1
Experiment [6] concerns HeLa. Briefly: Cytotoxicity against human HeLa cells assessed as inhibition of cell viability at 1 uM after 3 days by trypan blue dye exclusion assay. The conditions noted are these: 72 h. The method in brief:
as §1

The nature of experiment [7]: Cytotoxicity against human DU145 cells assessed as inhibition of cell viability at 1 uM after 3 days by trypan blue dye exclusion assay. The following applies: DU-145, 72 h. The method in brief:
as §1

The nature of experiment [8]: Cytotoxicity against human PC3 cells assessed as inhibition of cell viability at 10 uM after 3 days by trypan blue dye exclusion assay. The following applies: PC-3, 72 h. The method in brief: as §1

SMILES strings stand for the structures.

The term inhibition denotes the share of the control response that was lost under treatment.

With `CC(C)CCn1ccnc1/C=C/C=C/C(=O)/C=C/c1nccn1CCC(C)C`, the inhibition at 10 µM in the experiment with HeLa [1] stood at 95%; with LNCaP [2], 75%; in experiment [3], 88%; in experiment [8], 89%. Besides, the inhibition at 1 µM came out at 32% in experiment [4], 33% with LNCaP [5], 31% in the experiment with HeLa [6] and 32% in experiment [7].

As for `CCCCCn1ccnc1/C=C/C=C/C(=O)/C=C/c1nccn1CCCCC`, the inhibition at 10 µM is 95% with HeLa [1], 94% with LNCaP [2], 88% in experiment [3] and 86% in experiment [8]. Also, the inhibition at 1 µM in experiment [4] stood at 36%; with LNCaP [5], 44%; with HeLa [6] it was 39%; in experiment [7], 43%.

Regarding `Cc1csc(/C=C/C=C/C(=O)/C=C/c2nc(C)cs2)n1`, the inhibition at 10 µM with HeLa [1] stood at 96%; in the experiment with LNCaP [2], 57%; in experiment [3], 46%; in experiment [8], 86%. The inhibition at 1 µM in experiment [4] turned out to be 25%; in the experiment with LNCaP [5] it was 21%; in the experiment on HeLa [6], 20%; in experiment [7], 8%.

`CCCCCCn1ccnc1/C=C/C=C/C(=O)/C=C/c1nccn1CCCCCC`: the inhibition at 10 µM came out at 98% in the experiment with HeLa [1], 76% in the experiment with LNCaP [2], 86% in experiment [3] and 85% in experiment [8]. Besides, the inhibition at 1 µM in experiment [4] worked out at 11%; in the experiment with LNCaP [5], 31%; in the experiment with HeLa [6], 32%; in experiment [7], 34%.

For `O=C(/C=C/C=C/c1cccnc1)/C=C/c1cccnc1`, the inhibition at 10 µM with HeLa [1] was 97%; with LNCaP [2], 61%; in experiment [3], 87%; in experiment [8] it was 86%. Besides, the inhibition at 1 µM in experiment [4] was 24%; with LNCaP [5], 2%; in the experiment with HeLa [6], 20%; in experiment [7], 24%.

In the case of `O=C(/C=C/C=C/c1ccncc1F)/C=C/c1ccncc1F`, the inhibition at 10 µM in the experiment with HeLa [1] turned out to be 94%; in the experiment on LNCaP [2] it was 66%; in experiment [3], 81%; in experiment [8], 84%. In addition, the inhibition at 1 µM was found to be 19% in experiment [4], 31% with LNCaP [5], 26% in the experiment with HeLa [6] and 36% in experiment [7].

For `Cn1ccnc1/C=C/C=C/C(=O)/C=C/c1nccn1C`, the inhibition at 10 µM with HeLa [1] was determined as 93%; in the experiment with LNCaP [2] it was 55%; in experiment [3] it was 66%; in experiment [8], 83%. Moreover, the inhibition at 1 µM worked out at 35% in experiment [4], 41% in the experiment on LNCaP [5], 18% in the experiment on HeLa [6] and 21% in experiment [7].

With `Cc1cccc(/C=C/C=C/C(=O)/C=C/c2cccc(C)n2)n1`, the inhibition at 10 µM with HeLa [1] was 94%; in the experiment with LNCaP [2], 57%; in experiment [3], 75%; in experiment [8], 91%. The inhibition at 1 µM in experiment [4] was 35%; in the experiment on LNCaP [5], 50%; in the experiment with HeLa [6], 40%; in experiment [7], 12%.

As for `O=C(/C=C/C=C/c1nccs1)/C=C/c1nccs1`, the inhibition at 10 µM in the experiment with HeLa [1] turned out to be 94%; in the experiment on LNCaP [2], 80%; in experiment [3], 65%; in experiment [8], 86%. In addition, the inhibition at 1 µM came to 28% in experiment [4], 28% in the experiment on LNCaP [5], 11% with HeLa [6] and 2% in experiment [7].

`O=C(/C=C/C=C/c1ccccn1)/C=C/c1ccccn1`: the inhibition at 10 µM in the experiment with HeLa [1] came to 24%; in the experiment on LNCaP [2], 7.2%; in experiment [3] it was 37%; in experiment [8] it was 20%. Also, the inhibition at 1 µM in experiment [4] is 17%; in the experiment with LNCaP [5] it was 0%; in the experiment on HeLa [6] it was 21%; in experiment [7] it was 11%.

As for `Cn1cc(Br)c(/C=C/C=C/C(=O)/C=C/c2nn(C)cc2Br)n1`, the inhibition at 10 µM with HeLa [1] is 95%; with LNCaP [2], 63%; in experiment [3] it was 86%; in experiment [8], 91%. Also, the inhibition at 1 µM in experiment [4] turned out to be 25%; with LNCaP [5] it was 38%; in the experiment on HeLa [6], 52%; in experiment [7], 42%.

For `Cc1nc(C(F)(F)F)c(/C=C/C=C/C(=O)/C=C/c2sc(C)nc2C(F)(F)F)s1`, the inhibition at 10 µM in the experiment with HeLa [1] was 96%; in the experiment with LNCaP [2], 92%; in experiment [3], 80%; in experiment [8], 88%. The inhibition at 1 µM in experiment [4] worked out at 24%; in the experiment with LNCaP [5], 37%; with HeLa [6], 12%; in experiment [7] it was 13%.

As for `O=C(/C=C/C=C/c1ccncc1)/C=C/c1ccncc1`, the inhibition at 10 µM in the experiment on HeLa [1] amounted to 95%; with LNCaP [2], 50%; in experiment [3], 81%; in experiment [8], 84%. Also, the inhibition at 1 µM in experiment [4] was 33%; in the experiment on LNCaP [5], 20%; in the experiment with HeLa [6], 22%; in experiment [7] it was 60%.

Take `CCCCn1ccnc1/C=C/C=C/C(=O)/C=C/c1nccn1CCCC`: the inhibition at 10 µM was determined as 92% in the experiment on HeLa [1], 92% in the experiment on LNCaP [2], 91% in experiment [3] and 87% in experiment [8]. Also, the inhibition at 1 µM in experiment [4] amounted to 33%; in the experiment on LNCaP [5] it was 47%; in the experiment on HeLa [6], 44%; in experiment [7], 35%.

As to `CCn1ccnc1/C=C/C=C/C(=O)/C=C/c1nccn1CC`, the inhibition at 10 µM in the experiment on HeLa [1] was 98%; with LNCaP [2], 62%; in experiment [3], 84%; in experiment [8], 85%. In addition, the inhibition at 1 µM in experiment [4] stood at 32%; in the experiment on LNCaP [5], 23%; with HeLa [6] it was 43%; in experiment [7], 34%.

With `CCCn1ccnc1/C=C/C=C/C(=O)/C=C/c1nccn1CCC`, the inhibition at 10 µM turned out to be 98% in the experiment on HeLa [1], 95% with LNCaP [2], 84% in experiment [3] and 91% in experiment [8]. The inhibition at 1 µM in experiment [4] is 23%; in the experiment with LNCaP [5], 38%; in the experiment on HeLa [6], 34%; in experiment [7], 25%.

`CCCCCCCn1ccnc1/C=C/C=C/C(=O)/C=C/c1nccn1CCCCCCC`: the inhibition at 10 µM with HeLa [1] was found to be 99%; in the experiment on LNCaP [2], 70%; in experiment [3], 93%; in experiment [8], 92%. Further, the inhibition at 1 µM was 28% in experiment [4], 12% with LNCaP [5], 13% with HeLa [6] and 25% in experiment [7].

`COc1cc(/C=C/C(=O)CC(=O)/C=C/c2ccc(O)c(OC)c2)ccc1O` [CURCUMIN]: the inhibition at 10 µM was 50% in the experiment with HeLa [1], 66% in the experiment with LNCaP [2], 59% in experiment [3] and 55% in experiment [8]. Besides, the inhibition at 1 µM in experiment [4] amounted to 2.5%; in the experiment with LNCaP [5], 29%; in the experiment with HeLa [6], 14%; in experiment [7], 7%.

As for `CC(C)=CCn1ccnc1/C=C/C=C/C(=O)/C=C/c1nccn1CC=C(C)C`, the inhibition at 10 µM in the experiment on HeLa [1] turned out to be 94%; with LNCaP [2] it was 70%; in experiment [3], 75%; in experiment [8], 87%. The inhibition at 1 µM in experiment [4] was determined as 35%; in the experiment on LNCaP [5], 38%; in the experiment with HeLa [6], 66%; in experiment [7], 0%.

Consider `CC(C)CCn1c(/C=C/C=C/C(=O)/C=C/c2nc3ccccc3n2CCC(C)C)nc2ccccc21`, for which the inhibition at 10 µM in the experiment with HeLa [1] was found to be 97%; with LNCaP [2] it was 60%; in experiment [3], 97%; in experiment [8], 93%. The inhibition at 1 µM in experiment [4] is 58%; with LNCaP [5], 15%; with HeLa [6], 53%; in experiment [7], 21%.

With `Cc1cc(/C=C/C=C/C(=O)/C=C/c2cc(C)on2)no1`, the inhibition at 10 µM in the experiment with HeLa [1] stood at 97%; in the experiment on LNCaP [2], 70%; in experiment [3], 79%; in experiment [8] it was 88%. The inhibition at 1 µM in experiment [4] was 25%; with LNCaP [5], 13%; in the experiment with HeLa [6] it was 17%; in experiment [7] it was 25%.
